Experimental data from ChEMBL document CHEMBL1158058, “Cardenolide glycosides from Pergularia tomentosa and their proapoptotic activity in Kaposi's sarcoma cells” (2006).
Calls of active or inactive are those of the source. The rule behind the calls is not given here.

How the values were obtained:
KS [1] = test: Cytotoxicity against human KS cells after 24 hrs by coulter counter; format: functional, cell-based
How it was run: (§1)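 KS cells (from HIV-1 patients, spontaneously immortalized) seeded at 5 × 10^3 cells/well and left to attach 24 h. Washed in HBSS-10 mM Hepes, serum-starved 12 h, then exposed at 37 °C for 24 h in fresh serum-free medium to a range of concentrations (DMSO vehicle). Washed, then cell number by XTT (OD 490 nm) and Coulter counter. At least three independent experiments in duplicate, mean ± SEM.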

KS [2] = test: Cytotoxicity against human KS cells after 24 hrs by XTT assay; format: functional, cell-based; how it was run: as §1
KS [3] = test: Cytotoxicity against human KS cells at >1 uM after 24 hrs; format: functional, cell-based
[4] = Induction of apoptosis in human KS cells assessed as DNA fragmentation at 10 uM […] by FACS relative to control; format: functional
How it was run: (§2)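 KS cells serum-starved 12 h and washed with HBSS-10 mM HEPES. Preincubated 1 h at 37 °C with compound (1 or 10 µM) in DMSO (final <0.1%), washed, then cultured 24 h in 1% FBS medium. Hypodiploid (sub-G1) fraction counted by FACS against control.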

KS [5] = test: Induction of apoptosis in human KS cells assessed as caspase 3 activity at 10 uM by DEVD-AFC fluorimetric assay; format: functional, cell-based
How it was run: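 KS cells handled as in the treatment protocol (12 h starvation, 1 h 37 °C exposure at 10 µM in DMSO, 24 h further culture in 1% FBS). Lysates incubated with the caspase-3 substrate DEVD-AFC. Fluorescence read as fold over untreated. Three independent experiments in duplicate (n = 6), mean ± SEM.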

[6] = Induction of apoptosis in human KS cells assessed as DNA fragmentation at 1 uM […] by FACS relative to control; format: functional; how it was run: as §2
KS [7] = test: Effect on human KS cell survival assessed as cell detachment at >1 uM by micrograph analysis; format: functional, cell-based

With `C[C@]12[C@H](O)C[C@H]3[C@@H](CC[C@H]4C[C@H]5O[C@@H]6O[C@H](CO)C[C@@H](O)[C@]6(O)O[C@@H]5C[C@@]43CO)[C@@]1(O)CC[C@@H]2C1=CC(=O)OC1` [GHALAKINOSIDE] the Activity (KS [1]) was “Dose-dependent effect”, the Activity (KS [2]) was “Dose-dependent effect” and the Activity (KS [3]) was “Active”. The Activity [4] was 45% and the Activity (KS [5]) was “Active”.

In the case of `C[C@]12CC[C@H]3[C@@H](CC[C@H]4C[C@H]5O[C@@H]6O[C@H](CO)C[C@@H](O)[C@]6(O)O[C@@H]5C[C@@]43CO)[C@@]1(O)CC[C@@H]2C1=CC(=O)OC1`, the Activity (KS [1]) is reported as “Dose-dependent effect”, the Activity (KS [2]) is reported as “Dose-dependent effect” and the Activity (KS [3]) is reported as “Active”. The Activity [4] was 45% and the Activity (KS [5]) was “Active”.

With `C[C@@H]1C[C@@H](O)[C@]2(O)O[C@@H]3C[C@@]4(C=O)[C@@H](CC[C@@H]5[C@@H]4CC[C@]4(C)[C@@H](C6=CC(=O)OC6)CC[C@]54O)C[C@H]3O[C@@H]2O1` [CALACTIN] the Activity (KS [1]) was “Dose-dependent effect”, the Activity (KS [2]) was “Dose-dependent effect” and the Activity (KS [3]) was “Active”. For the same compound, the Activity [4] was 45% and the Activity (KS [5]) was “Active”.

For `C[C@@H]1C[C@@H](O)[C@]2(O)O[C@@H]3C[C@@]4(CO)[C@@H](CC[C@@H]5[C@@H]4C[C@@H](O)[C@]4(C)[C@@H](C6=CC(=O)OC6)CC[C@]54O)C[C@H]3O[C@@H]2O1`, the Activity (KS [1]) was “Dose-dependent effect”, the Activity (KS [2]) was “Dose-dependent effect” and the Activity (KS [3]) was “Active”. For the same compound, the Activity [4] was 45% and the Activity (KS [5]) was “Active”.

With `C[C@@H]1C[C@@H](O[C@@H]2O[C@H](CO)[C@@H](O)[C@H](O)[C@H]2O)[C@]2(O)O[C@@H]3C[C@@]4(C=O)[C@@H](CC[C@@H]5[C@@H]4CC[C@]4(C)[C@@H](C6=CC(=O)OC6)CC[C@]54O)C[C@H]3O[C@@H]2O1` the Activity (KS [1]) was “Dose-dependent effect”, the Activity (KS [2]) was “Dose-dependent effect” and the Activity (KS [3]) was “Active”. For the same compound, the Activity [6] was 35%, the Activity [4] was 45% and the Activity (KS [5]) was “Active”. The Activity (KS [7]) was “Active”.
